# Measurements: article PMC7486978 (Molecular pharmaceutics, 2019)
# Bridge positions count the residues as written; N and C are the ends. Peptide text beside a SMILES is read from it. * marks the point of attachment. NOTA(2S-Bn(4-NHCS)) = O=C(O)CN1CCN(CC(=O)O)C[C@H](Cc2ccc(NC(=S)*)cc2)N(CC(=O)O)CC1
# How the values were obtained:
# in vivo = assay type: in vivo, BALB/c nude mice; conditions: female, BALB/c nude, mouse, in vivo, total radioactivity
# MCF-7 xenograft mice = assay: in vivo; assay type: in vivo, BALB/c nude mice; conditions: for tumor uptake (biodistribution): no blocking, mean ± SD
# [1] = In vitro stability in PBS; assay type: physicochemical; conditions: PBS pH 7.4, 37 °C, 2 h, 14.8 MBq; analytical radio-HPLC
# Summary of the method: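 ⁶⁸Ga-labelled test compound was prepared by heating precursor with [⁶⁸Ga]GaCl₃ in sodium acetate buffer (final pH about 4.0) at 90 °C for 5 min and used unpurified. Tracer (14.8 MBq) was held in PBS pH 7.4 at 37 °C for 2 h.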
# MCF-7 cells = assay: In vitro cell uptake and blocking study; assay type: cell-based, human; conditions: 100 times excess (100 pmol) nonradioactive RGD, NGR, RGD+NGR or NGR-RGD 15 min in advance; 2 h at 37 °C
# MCF-7 tumor xenograft = assay: Small-animal PET/CT imaging, ROI tumor uptake; assay type: in vivo, BALB/c nude mice; conditions: MCF-7 xenograft, 30 min p.i., n = 4
# [2] = test system: MDA-MB-231 tumor xenograft; assay: Small-animal PET/CT imaging, ROI tumor uptake; assay type: in vivo, BALB/c nude mice; conditions: MDA-MB-231 xenograft, 30 min p.i., 6.5–9 MBq; n = 4
# [3] = test system: MDA-MB-468 tumor xenograft; assay: Small-animal PET/CT imaging, ROI tumor uptake; assay type: in vivo, BALB/c nude mice; conditions: MDA-MB-468 xenograft, 30 min p.i., 6.5–9 MBq; n = 4
# MX-1 tumor xenograft = assay: Small-animal PET/CT imaging, ROI tumor uptake; assay type: in vivo, BALB/c nude mice; conditions: MX-1 xenograft, 30 min p.i., 6.5–9 MBq; n = 4
# [4] = test system: MDA-MB-231 xenograft mice; assay: Post-imaging biodistribution; assay type: in vivo, BALB/c nude mice; conditions: 1 h p.i., mean ± SD, n = 4
# Summary of the method: (§1)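 Female BALB/c nude mice were injected s.c. in the right shoulder with 1.0 × 10⁷ cells (MDA-MB-231/MDA-MB-468 grown in L-15 without CO₂; MX-1 in high-glucose DMEM, 10% FBS, 5% CO₂). They were used at tumor size 0.8–1.0 cm and given ⁶⁸Ga-labelled test compound (6.5–9 MBq, 125 μL) by tail vein. PET/CT under 2.0% isoflurane ran at 30 min. Mice were euthanized at 1 h; tissues weighed, γ-counted, decay-corrected %ID/g, mean ± SD.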
# [5] = test system: MDA-MB-468 xenograft mice; assay: Post-imaging biodistribution; assay type: in vivo, BALB/c nude mice; conditions: 1 h p.i., mean ± SD, n = 4
# Summary of the method: as §1
# MX-1 xenograft mice = assay: Post-imaging biodistribution; assay type: in vivo, BALB/c nude mice; conditions: 1 h p.i., mean ± SD, n = 4
# Summary of the method: as §1
# [6] = MCF-7 xenograft mice, 1 h p.i., n = 4
compound,measurement,setting,value
"N=C(N)NCCC[C@@H]1NC(=O)CNC(=O)[C@H](CC(N)=O)NC(=O)[C@H](CCCCNC(=S)Nc2ccc(C[C@H]3CN(CC(=O)O)CCN(CC(=O)O)CCN3CC(=O)O)cc2)NC(=O)CC[C@@H](C(N)=O)NC1=O [^68Ga-NGR, metal not drawn, reference compound] (K(NOTA(2S-Bn(4-NHCS)))NGRE-NH2; lactam N-5; C-terminus assumed)",tissue uptake at 1 h,in vivo,0.87 ± 0.04 %ID/g
same,tumor uptake (biodistribution),MCF-7 xenograft mice; [6],0.14 ± 0.04 %ID/g
c(RGDyK)-PEG4-NOTA-click-PEG4-c(CNGRC) (bicyclic or more) [^68Ga-NGR-RGD],proportion of the intact tracer,[1],exceeded 95%
same,uptake by MCF-7 cells when pretreated with excess of blocking agents,MCF-7 cells,decreased significantly
same,"tumor uptake (PET ROI), blocked by NGR",MCF-7 tumor xenograft; coinjected unlabeled NGR 20 mg/kg,0.80 ± 0.03 %ID/g
same,"tumor uptake (PET ROI), blocked by NGR-RGD",MCF-7 tumor xenograft; coinjected unlabeled NGR-RGD 20 mg/kg,0.28 ± 0.06 %ID/g
same,"tumor uptake (PET ROI), blocked by RGD",MCF-7 tumor xenograft; coinjected unlabeled RGD 20 mg/kg,0.37 ± 0.05 % ID/g
same,"tumor uptake (PET ROI), blocked by RGD+NGR",MCF-7 tumor xenograft; coinjected unlabeled RGD+NGR 20 mg/kg,0.31 ± 0.03 %ID/g
same,tumor uptake (PET ROI),MCF-7 tumor xenograft; comparison of tumor types (Figure 5B),1.03 ± 0.08 %ID/g
same,tumor uptake (PET ROI),[2],1.04 ± 0.06 %ID/g
same,tumor uptake (PET ROI),[3],0.76 ± 0.10 %ID/g
same,tumor uptake (PET ROI),MX-1 tumor xenograft,0.41 ± 0.08 %ID/g
same,"tumor uptake (biodistribution), blocked with NGR-RGD","MCF-7 xenograft mice; MCF-7 xenograft mice, 1 h p.i., coinjection of excess unlabeled NGR-RGD, n = 4",0.16 ± 0.04 %ID/g
same,"tumor uptake (biodistribution), blocked with NGR","MCF-7 xenograft mice; MCF-7 xenograft mice, 1 h p.i., coinjection of excess unlabeled NGR, n = 4",0.67 ± 0.02 %ID/g
same,"tumor uptake (biodistribution), blocked with RGD+NGR","MCF-7 xenograft mice; MCF-7 xenograft mice, 1 h p.i., coinjection of excess unlabeled RGD+NGR, n = 4",0.20 ± 0.07 %ID/g
same,"tumor uptake (biodistribution), blocked with RGD","MCF-7 xenograft mice; MCF-7 xenograft mice, 1 h p.i., coinjection of excess unlabeled RGD, n = 4",0.17 ± 0.04 %ID/g
same,tumor uptake (biodistribution),MCF-7 xenograft mice; [6],1.02 ± 0.16 %ID/g
same,accumulation in the kidneys (biodistribution),"MCF-7 xenograft mice; mouse, in vivo, 1 h",2.52 ± 0.30 %ID/g
same,tumor uptake (biodistribution),[4],0.53 ± 0.05 %ID/g
same,tumor uptake (biodistribution),[5],0.28 ± 0.04 %ID/g
same,tumor uptake (biodistribution),MX-1 xenograft mice,0.20 ± 0.03 %ID/g
